Counter-ions that a name gives are not always drawn. Where a SMILES comes first, the peptide text is derived from it. [ ]: non-standard residue; d: D form. AEEA = NCCOCCOCC(=O)O
How the values were obtained:
[1] = tested on: MRSA-infected RAW264.7 macrophages; assay: Intracellular antibacterial activity; assay type: cell-based; conditions: vancomycin 20 μmol/L, 2 h; MOI 10:1
MRSA (strain 33564) [2] = assay: Time-kill kinetics; assay type: cell-based, methicillin-resistant Staphylococcus aureus; conditions: 1×10^7 CFU/mL, RPMI 1640 + 10% FBS, 37°C
How it was run: (§1)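 Bacteria adjusted to 1×10^7 CFU/mL in RPMI 1640 with 10% FBS. Incubated at 37°C, 200 rpm. Sampled every 30 min from 0 to 360 min, serially diluted in saline, plated on Mueller-Hinton agar, counted after 24 h at 37°C. Plotted as log₁₀ CFU/mL versus time.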

MRSA (strain 33564) [3] = assay: Membrane depolarization, DiSC3; assay type: cell-based, methicillin-resistant Staphylococcus aureus; conditions: 30 min observation
How it was run: (§2)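 Cells grown in Mueller-Hinton broth to OD600 0.5, pelleted (3500 r/min, 5 min, 4°C), washed twice in 5 mM HEPES pH 7.4 with 20 mM glucose. Adjusted to OD600 0.05 and loaded 30 min at room temperature with DiSC₃(5) (2 µmol/L final). KCl added (100 mmol/L final). After baseline reading (ex 622/em 670 nm), test compound added at 1, 2, 4 or 8 µmol/L; read continuously for 30 min.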

[4] = tested on: K. pneumoniae (strain 9409); assay: Membrane depolarization, DiSC3; assay type: cell-based, Klebsiella pneumoniae; conditions: 30 min observation
How it was run: as §2

E. coli LPS = assay: LPS-induced endotoxemia model; assay type: in vivo, mouse (female CD-1); conditions: 10 mg/kg i.p. 1 h after LPS 10 mg/kg, blood 6 h after LPS, n = 5
How it was run: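 Female CD-1 mice (8–10 weeks) challenged intravenously with E. coli LPS 10 mg/kg. Test compound 10 mg/kg given intraperitoneally 1 h later (n=5); LPS-only controls. Blood drawn 6 h after LPS. Serum IL-6, MCP-1, TNF-α and IL-1β measured by ELISA. Mean±SEM; one-way ANOVA, Dunnett.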

[5] = tested on: K. pneumoniae persister cells; assay: Anti-persister activity; assay type: cell-based, Klebsiella pneumoniae; conditions: 8× MIC, 1 h 37°C; persisters from colistin 50× MIC 6 h
How it was run: (§3)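 Exponential-phase cultures treated 6 h with 50× MIC colistin (K. pneumoniae) or vancomycin (MRSA). Survivors pelleted (4 000 r/min, 10 min, 4°C), washed twice in PBS and resuspended in Mueller-Hinton broth at about 1×10^7 CFU/mL. […] Serially diluted, plated on Mueller-Hinton agar, CFU counted.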

K. pneumoniae = assay: Agar spotting assay; assay type: cell-based, Klebsiella pneumoniae; conditions: bacterial spotting assay, Fig. 4B
[6] = tested on: HEK293 (human embryonic kidney cells); assay: Cytotoxicity, CCK-8; assay type: cell-based; conditions: nearly all concentrations (2.5-80 μmol/L), 24 h
MRSA strain 33564 = assay: Membrane permeabilization, PI uptake; assay type: cell-based, methicillin-resistant Staphylococcus aureus; conditions: 0-32 μM, PI 10 μg/mL, 37°C 30 min
Dynamic light scattering = assay type: physicochemical; conditions: DLS, 500 μg/mL in PBS pH 7.4, 25°C, triplicate
bacterial DNA = assay: DNA interaction, gel electrophoresis; assay type: binding; conditions: Fig. S5
LPS = assay: BODIPY-TR-cadaverine displacement assay; assay type: binding; conditions: 0-64 μmol/L, LPS 50 μg/mL, 50 mmol/L Tris pH 7.4, 30 min 37°C
In vivo pharmacokinetics = assay: In vivo pharmacokinetics; design: species or system mouse (female CD-1)
How it was run: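 Plasma concentrations of test compound measured by HPLC over 8 h after dosing.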

[7] = tested on: RAW264.7 (murine macrophages); assay: Cytotoxicity, CCK-8; assay type: cell-based; conditions: nearly all concentrations (2.5-80 μmol/L), 24 h
[8] = tested on: K. pneumoniae (strain 9409); assay: Time-kill kinetics; assay type: cell-based, Klebsiella pneumoniae; conditions: TRPY 2 μmol/L; 1×10^7 CFU/mL, RPMI 1640 + 10% FBS, 37°C
How it was run: as §1

MRSA biofilm [9] = assay: Eradication of preformed biofilm, crystal violet; assay type: cell-based, methicillin-resistant Staphylococcus aureus; conditions: TRPY 8 µmol/L, 24 h on 24 h biofilm
How it was run: (§4)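 Biofilms formed with test compound present (inhibition) or pre-formed then treated (eradication). Stained with 0.1% crystal violet; biofilm quantified by absorbance at 600 nm against untreated control.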

[10] = tested on: K. pneumoniae (strain 9409); assay: Salt sensitivity assay; assay type: cell-based, Klebsiella pneumoniae
How it was run: (§5)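 MICs determined in RPMI-1640 with 150 mM FeCl₃, CaCl₂, KCl, NaCl or MgCl₂ added; unsupplemented RPMI 1640 as control. Read after 18–24 h at 37°C. Three independent experiments, mean±SEM.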

[11] = tested on: HaCaT (human keratinocytes); assay: Cytotoxicity, CCK-8; assay type: cell-based; conditions: nearly all concentrations (2.5-80 μmol/L), 24 h
MRSA persister cells = assay: Anti-persister activity; assay type: cell-based, methicillin-resistant Staphylococcus aureus; conditions: 8 μmol/L, 1 h 37°C; persisters from vancomycin 50× MIC 6 h
How it was run: as §3

MRSA 33564 [12] = assay: Bacterial aggregation; assay type: cell-based, methicillin-resistant Staphylococcus aureus; conditions: 10 to 80 μmol/L, 4 h 37°C, PBS
K. pneumoniae biofilm [13] = assay: Eradication of preformed biofilm, crystal violet; assay type: cell-based, Klebsiella pneumoniae; conditions: TRPY 8 µmol/L, 24 h on 24 h biofilm
How it was run: as §4

MRSA = assay: Agar spotting assay; assay type: cell-based, methicillin-resistant Staphylococcus aureus; conditions: bacterial spotting assay, Fig. 4B
[14] = tested on: K. pneumoniae strain 9409; assay: Membrane permeabilization, PI uptake; assay type: cell-based, Klebsiella pneumoniae; conditions: 0-32 μM, PI 10 μg/mL, 37°C 30 min
MRSA biofilm [15] = assay: Biofilm formation inhibition, crystal violet; assay type: cell-based, methicillin-resistant Staphylococcus aureus; conditions: TRPY 32 μmol/L, 24 h
How it was run: as §4

K. pneumoniae biofilm [16] = assay: Biofilm formation inhibition, crystal violet; assay type: cell-based, Klebsiella pneumoniae; conditions: TRPY 32 μmol/L, 24 h
How it was run: as §4

K. pneumoniae 9409 = assay: Bacterial aggregation; assay type: cell-based, Klebsiella pneumoniae; conditions: 10 to 80 μmol/L, 4 h 37°C, PBS
MRSA 33564 [17] = assay: MRSA peritoneal infection model; assay type: in vivo, mouse (female CD-1); conditions: 10 mg/kg i.p.
How it was run: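 Female CD-1 mice (8–10 weeks) were challenged intraperitoneally with MRSA (1×10^8 CFU/mL). At 2 h post-infection they received 10 mg/kg test compound or PBS vehicle intraperitoneally (n=6 per group). Liver and kidneys were collected at 24 h post-infection and fixed in formalin. H&E-stained sections were compared with those from healthy, infected and vehicle-treated mice.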

[18] = In vivo toxicity, 5 day intraperitoneal dosing; design: species or system mouse (female CD-1); conditions: for serum urea: n = 4; for aspartate aminotransferase (AST): serum day 5, n = 4; for alanine aminotransferase (ALT): serum day 5, n = 4, mean
How it was run: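 Test compound given intraperitoneally to mice over 5 days at 5 and 10 mg/kg; PBS control group. Serum ALT and AST measured in U/L.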

K. pneumoniae R62 = assay: Acute K. pneumoniae pulmonary infection model; assay type: in vivo, mouse (female CD-1)
MRSA (strain 33564) [19] = assay: Salt sensitivity assay; assay type: cell-based, methicillin-resistant Staphylococcus aureus
How it was run: as §5

[20] = female, CD-1, mouse, plasma, iv, 5 mg/kg
[21] = 150 mmol/L of each salt in RPMI-1640
[22] = 5 mg/kg i.p. once daily for 5 days
[23] = 10 mg/kg i.p. once daily for 5 days
[24] = 5 and 10 mg/kg i.p. for 5 days vs PBS
[25] = 2 mg/kg intranasal, 18 h post-treatment, n = 7

Question: Which intracellular bacterial burden [1] does the source give for CN[C@H](CC(C)C)C(=O)N[C@H]1C(=O)N[C@@H](CC(N)=O)C(=O)N[C@H]2C(=O)N[C@H]3C(=O)N[C@H](C(=O)N[C@H](C(=O)O)c4cc(O)cc(O)c4-c4cc3ccc4O)[C@H](O)c3ccc(c(Cl)c3)Oc3cc2cc(c3O[C@@H]2O[C@H](CO)[C@@H](O)[C@H](O)[C@H]2O[C@H]2C[C@](C)(N)[C@H](O)[C@H](C)O2)Oc2ccc(cc2Cl)[C@H]1O [Vancomycin, vancomycin sulfate] here?
Answer: approximately 1.5×10^5 CFU/mL

Question: What does the source list for CNC(C)C1CCC(N)C(OC2C(N)CC(N)C(OC3OCC(C)(O)C(NC)C3O)C2O)O1 (stereo not shown) [Gentamicin, gentamicin sulfate]?
Answer: time to eradicate all viable cells (MRSA (strain 33564) [2]; gentamicin 20 μmol/L): over 360 min; DiSC3(5) fluorescence (membrane potential) (MRSA (strain 33564) [3]): maintained baseline fluorescence; DiSC3(5) fluorescence (membrane potential) [4]: maintained baseline fluorescence

Question: Which results are given for CC[C@H](C)[C@H](NC(=O)[C@H](CCCCN)NC(=O)[C@H](Cc1c[nH]c2ccccc12)NC(=O)[C@H](Cc1c[nH]c2ccccc12)NC(=O)[C@H](CCCCN)NC(=O)[C@H](CCCCN)NC(=O)[C@H](CCCCN)NC(=O)[C@H](Cc1c[nH]c2ccccc12)NC(=O)[C@H](CCCCN)NC(=O)[C@H](CCCCN)NC(=O)[C@H](Cc1c[nH]c2ccccc12)NC(=O)[C@H](CCCCN)NC(=O)[C@H](CCCCN)NC(=O)[C@@H](NC(=O)[C@@H](NC(=O)[C@H](CCCCN)NC(=O)[C@@H](N)CCCNC(=N)N)[C@@H](C)CC)[C@@H](C)CC)C(=O)N[C@@H](Cc1c[nH]c2ccccc12)C(=O)N[C@@H](Cc1c[nH]c2ccccc12)C(=O)N[C@@H](CCCCN)C(=O)NCCOCCOCC(N)=O [TRPY] (H-RKIIKKWKKWKKKWWKIWWK[AEEA]-NH2; N-terminus and C-terminus assumed)?
Answer: reduction of serum IL-1β relative to LPS-only controls (E. coli LPS): 52.3%; reduction of serum IL-6 relative to LPS-only controls (E. coli LPS): 42.3%; reduction of serum MCP-1 relative to LPS-only controls (E. coli LPS): 46.6%; reduction of serum TNF-α relative to LPS-only controls (E. coli LPS): 39.5%; persister CFU/mL after treatment [5]: virtually undetectable levels; concentration giving complete growth inhibition (K. pneumoniae): ≥ 1 µmol/L; cell viability [6]: over 80%; PI uptake (cytoplasmic membrane disruption) (MRSA strain 33564): concentration-dependent increase in PI fluorescence; nanoparticle average size (Dynamic light scattering): approximately 160 nm; concentration inducing degradation or binding to bacterial DNA (bacterial DNA): ≥ 4 µmol/L; LPS binding (probe displacement) (LPS): strong, concentration-dependent binding to LPS; level at 0.25 h (In vivo pharmacokinetics; [20]): ~15000 ng/mL; level at 2 h (In vivo pharmacokinetics; [20]): < 1000 ng/mL; level at 8 h (In vivo pharmacokinetics; [20]): ~120 ng/mL; elimination profile (In vivo pharmacokinetics; single i.v. 5 mg/kg, 8 h): biphasic elimination profile; cell viability [7]: over 80%; time to eliminate all viable cells [8]: ≤ 60 min; reduction of preformed biofilm (MRSA biofilm [9]): over 40%; effect of KCl, NaCl, and CaCl2 on antimicrobial activity [10, 21]: minimal interference with antimicrobial activity; MIC with FeCl3 ([10]; RPMI-1640 + 150 mmol/L FeCl3, 37°C 18-24 h, strain 9409): approximately 2.0 μmol/L; MIC with MgCl2 ([10]; RPMI-1640 + 150 mmol/L MgCl2, 37°C 18-24 h, strain 9409): approximately 2.0 μmol/L; cell viability [11]: over 80%; time to eradicate all viable cells (MRSA (strain 33564) [2]; TRPY 2 μmol/L): ≤ 60 min; persister cells after treatment (MRSA persister cells): complete eradication; bacterial aggregation (MRSA 33564 [12]): dose-dependent formation of visible precipitates; reduction of preformed biofilm (K. pneumoniae biofilm [13]): over 40%; concentration giving complete growth inhibition (MRSA): ≥ 1 µmol/L; PI uptake (cytoplasmic membrane disruption) [14]: concentration-dependent increase in PI fluorescence; reduction of biofilm formation compared to control (MRSA biofilm [15]): approximately 95%; reduction of biofilm formation compared to control (K. pneumoniae biofilm [16]): approximately 95%; bacterial aggregation (K. pneumoniae 9409): dose-dependent formation of visible precipitates; liver and kidney histopathology in infected mice (MRSA 33564 [17]): maintained normal tissue architecture in the liver and kidneys; serum urea [18, 22]: 11.2 ± 1.5 µmol/L; aspartate aminotransferase (AST) [18, 22]: 102.7±6.6 U/L; alanine aminotransferase (ALT) [18, 22]: 22.8±2.6 U/L; serum urea [18, 23]: 12.1 ± 1.2 µmol/L; aspartate aminotransferase (AST) [18, 23]: 105.2±4.7 U/L; alanine aminotransferase (ALT) [18, 23]: 23.4±3.2 U/L; kidney histopathology (H&E) ([18]; 5 and 10 mg/kg i.p. for 5 days): normal glomerular and tubular architecture; liver histopathology (H&E) ([18]; 5 and 10 mg/kg i.p. for 5 days): no signs of necrosis, inflammation, or fatty degeneration; alkaline phosphatases (ALP) levels [18, 24]: comparable across treatment groups; body weight [18, 24]: no significant differences between the TRPY-treated and control groups; lung histology (H&E) (K. pneumoniae R62; 2 mg/kg intranasal): reduced inflammatory cell infiltration and preserved alveolar architecture; reduction of pulmonary bacterial burden vs control (K. pneumoniae R62; 2 mg/kg intranasal 2 h post-infection, lungs 18 h post-treatment, n = 7): approximately 1 log; reduction in IL-1β vs control group (K. pneumoniae R62; [25]): 42.8%; reduction in IL-6 vs control group (K. pneumoniae R62; [25]): 39.2%; reduction in MCP-1 vs control group (K. pneumoniae R62; [25]): 58.4%; reduction in TNF-α vs control group (K. pneumoniae R62; [25]): 34.7%; effect of KCl, NaCl, and CaCl2 on antimicrobial activity (MRSA (strain 33564) [19]; [21]): minimal interference with antimicrobial activity; MIC with FeCl3 (MRSA (strain 33564) [19]; RPMI-1640 + 150 mmol/L FeCl3, 37°C 18-24 h, strain 33564): approximately 2.0 μmol/L; MIC with MgCl2 (MRSA (strain 33564) [19]; RPMI-1640 + 150 mmol/L MgCl2, 37°C 18-24 h, strain 33564): approximately 2.0 μmol/L

From publication PMC12780499 (Zoological Research, 2025)
